# “Also recorded” adds a separate entry of the source.
# Columns and labels:
# [1] = target: AVP (adenovirus proteinase) (Human adenovirus C serotype 2, UniProt P03252); experiment: Inhibition of AVP; type: biochemical, adenovirus serotype 2
# Procedure, shortened: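 Purified adenovirus type 2 AVP was pre-incubated 9 min at 21°C with varied compound in 5 mM NaCl, 20 mM Tris-HCl pH 8, 0.025% DDM, 0.1 mM DTT. pVIc was then added to 20 μM for another 9 min. Rates with 5 μM (Cbz-Leu-Arg-Gly-Gly-NH)₂-Rhodamine were read every 10 s (ex 496/em 523 nm). IC50 came from a four-parameter logistic fit of initial rates.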
# Papain = target: T1, Papain (Carica papaya, UniProt P00784); experiment: Selectivity assay with papain; type: biochemical
# T1 sequence (P00784 134-345): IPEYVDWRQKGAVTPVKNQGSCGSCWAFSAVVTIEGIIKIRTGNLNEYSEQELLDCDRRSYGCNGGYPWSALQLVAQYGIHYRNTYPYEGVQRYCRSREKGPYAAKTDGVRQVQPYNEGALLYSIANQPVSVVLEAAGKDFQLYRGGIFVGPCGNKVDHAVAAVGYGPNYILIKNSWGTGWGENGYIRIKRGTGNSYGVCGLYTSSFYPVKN
# Procedure, shortened: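 Papain was incubated with increasing compound for 10 min at 21°C in 25 mM sodium acetate with 1 mM DTT. Hydrolysis of the fluorogenic substrate was followed over time (ex 496/em 523 nm). Rates were normalized to the rate without inhibitor and reported as % activity.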
# [2] = system: AVP and AVP-pVIc complexes; experiment: Coarse screening of structural derivatives for enzyme inhibitors; type: biochemical, adenovirus serotype 2; conditions: 40 μM compound, 150 mM NaCl, 0.3 μM enzyme
# Procedure, shortened: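 AVP (adenovirus type 2, E. coli-expressed) or AVP-pVIc complexes (75 μM each, overnight at 4°C with 20 mM β-mercaptoethanol) were pre-incubated 9 min at 21°C with compound from 10 mM DMSO stock. Buffer was 20 mM Tris-HCl pH 8, 0.025% DDM, 0.1 mM DTT. For AVP, 40 μM pVIc was then added for 9 min more. Initial rates with 5 μM (Cbz-Leu-Arg-Gly-Gly-NH)₂-Rhodamine (ex 496/em 523 nm) were normalized to the no-inhibitor rate.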
# Trypsin = target: T2, Trypsin (Bos taurus, UniProt P00760); experiment: Selectivity assay with trypsin; type: biochemical
# T2 sequence (P00760 24-246): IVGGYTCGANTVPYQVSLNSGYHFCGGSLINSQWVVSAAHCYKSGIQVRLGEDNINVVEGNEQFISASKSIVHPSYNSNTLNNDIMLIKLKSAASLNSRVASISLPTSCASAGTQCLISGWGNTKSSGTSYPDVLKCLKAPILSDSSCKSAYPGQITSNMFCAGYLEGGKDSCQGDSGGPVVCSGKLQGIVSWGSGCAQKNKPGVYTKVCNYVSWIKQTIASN
# Procedure, shortened: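 TPCK-treated trypsin was exposed to increasing compound at 21°C in 25 mM HEPES with 1 mM CaCl₂. Substrate hydrolysis was tracked as fluorescence increase (ex 496/em 523 nm). Rates were normalized to the no-inhibitor rate and expressed as % activity.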
# AVP-pVIc complexes [3] = target: T3, AVP-pVIc complexes (Human adenovirus C serotype 2, UniProt P03252); experiment: Inhibition of AVP-pVIc complexes, fluorogenic substrate assay; type: biochemical, adenovirus serotype 2
# T3 sequence (P03252 whole entry, one chain of several): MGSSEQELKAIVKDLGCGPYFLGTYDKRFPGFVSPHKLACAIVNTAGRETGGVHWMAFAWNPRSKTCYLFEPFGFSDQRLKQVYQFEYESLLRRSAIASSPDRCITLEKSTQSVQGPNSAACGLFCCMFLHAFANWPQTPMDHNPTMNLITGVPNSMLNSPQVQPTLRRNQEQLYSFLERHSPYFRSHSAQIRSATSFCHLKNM
# [4] = target: Adenovirus proteinase (AVP) (Human adenovirus 2) (UniProt P03252); conditions: cited from earlier work
# Chain of Adenovirus proteinase (AVP) (Human adenovirus 2) (P03252 whole entry): as the sequence (P03252 whole entry, one chain of several) above
# AVP-pVIc complexes [5] = target: T3, AVP-pVIc complexes; experiment: Competitive inhibition of AVP-pVIc complexes; type: biochemical, adenovirus serotype 2
# AVP = AVP (Human adenovirus C serotype 2, UniProt P03252); experiment: Mixed inhibition of AVP; type: biochemical, adenovirus serotype 2
# Chain of AVP (P03252 whole entry): as the sequence (P03252 whole entry, one chain of several) above
# [6] = 0.18 μM papain, pH 5, 10 μM (Phe-Arg-NH)2-Rhodamine
# [7] = 20 pM trypsin, 10 min, pH 7.5, 10 μM (Ile-Pro-Arg-NH)2-Rhodamine
# [8] = best fitting model, SigmaPlot Kinetic Module
# [9] = concentrations 50-fold higher than that inhibiting AVP or AVP-pVIc by more than 90%
# Chain of AVP (adenovirus proteinase) (P03252 whole entry): as the sequence (P03252 whole entry, one chain of several) above
# Chain of pVIc (P03274 whole entry, looked up): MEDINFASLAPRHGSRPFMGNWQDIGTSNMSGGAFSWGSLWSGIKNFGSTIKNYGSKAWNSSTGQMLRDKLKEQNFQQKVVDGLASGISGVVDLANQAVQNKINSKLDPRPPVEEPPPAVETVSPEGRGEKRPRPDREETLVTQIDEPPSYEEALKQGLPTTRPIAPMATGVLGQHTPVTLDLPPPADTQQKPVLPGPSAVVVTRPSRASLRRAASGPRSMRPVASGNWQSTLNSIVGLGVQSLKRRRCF
Compound,IC50 [1] [nM],Inhibition of papain (Papain; [6]),Inhibition in coarse screen [2],Inhibition of trypsin (Trypsin; [7]),IC50 (AVP-pVIc complexes [3]) [nM],further results
"CC(C)CCN(CCC(C)C)CC(=O)Nc1ccc(S(=O)(=O)c2ccc(NC(=O)CN(CCC(C)C)CCC(C)C)cc2)cc1 [NSC 37248, 2-[bis(3-methylbutyl)amino]-N-[4-[4-[[2-[bis(3-methylbutyl)amino]acetyl]amino]phenyl]sulfonylphenyl]acetamide]",880,No Inhibition,inhibit either the activation of AVP or the activity of AVP-pVIc complexes; also recorded: effective inhibitors,No Inhibition,2100,–
pVIc (from UniProt P03274),–,–,–,–,–,Kd [4]: 4400 nM
"CC1COCC(C)N1CC(=O)Nc1ccc(S(=O)(=O)c2ccc(NC(=O)CN3C(C)COCC3C)cc2)cc1 (centres unmarked) [NSC 106702, 2-(3,5-dimethylmorpholin-4-yl)-N-[4-[4-[[2-(3,5-dimethylmorpholin-4-yl)acetyl]amino]phenyl]sulfonylphenyl] acetamide]",–,–,inhibit either the activation of AVP or the activity of AVP-pVIc complexes,–,–,–
"O=C(Nc1ccc(S(=O)(=O)c2ccc(NC(=O)C(F)(F)N3CCOCC3)cc2)cc1)C(F)(F)N1CCOCC1 [NSC 106721, N-[4-[4-[(2,2-difluoro-2-morpholin-4-ylacetyl)amino]phenyl]sulfonylphenyl]-2,2-difluoro-2-morpholin-4-ylacetamide]",–,–,inhibit either the activation of AVP or the activity of AVP-pVIc complexes,–,–,–
"O=C1CN2CCN(CC2)CC(=O)Nc2ccc(cc2)S(=O)(=O)c2ccc(cc2)NC(=O)CN2CCN(CC2)CC(=O)Nc2ccc(cc2)S(=O)(=O)c2ccc(cc2)N1 [NSC 36806, 2,21-dithia-7,10,13,16,26,29,32,35-octaazaheptacyclo[34.2.2.23,6.210,13.217, 20.222,25.229,32]pentaconta-1(38),3,5,17,19,22,24,36,39,43,45,49-dodecaene-8,15,27,34-tetrone 2,2,21,21-tetraoxide]",–,–,–,did not inhibit,18000,–
"O=C(CN(C1CCCCC1)C1CCCCC1)Nc1ccc(S(=O)(=O)c2ccc(NC(=O)CN(C3CCCCC3)C3CCCCC3)cc2)cc1 [NSC 37249, 2-(dicyclohexylamino)-N-[4-[4-[[2-(dicyclohexylamino)acetyl]amino]phenyl]sulfonylphenyl]acetamide]",140,No Inhibition,inhibit either the activation of AVP or the activity of AVP-pVIc complexes; also recorded: effective inhibitors,No Inhibition,490,"Ki (AVP-pVIc complexes [5]; Ki AVP:pVIc, competitive inhibition model, substrate 2.5-20 μM): 403 nM; Type of inhibition, AVP-pVIc complexes (AVP-pVIc complexes [5]; [8]): Competitive Inhibition; also recorded: competitive inhibitor; Ki (AVP): 150 nM; Type of inhibition, AVP (AVP; [8]): Mixed Inhibition; Inhibition of papain (Papain; [9]): did not inhibit; Inhibition of papain (Papain; concentrations up to 50-fold the Ki for AVP): no inhibition was observed; Inhibition of trypsin (Trypsin; [9]): did not inhibit; Inhibition of trypsin (Trypsin; concentrations up to 18 μM): no inhibition was observed"

# From article PMC3810942 (FEBS letters, 2013)
